Measurements published in ChEMBL document CHEMBL1131259, “Synthesis and evaluation of diphenyl phosphonate esters as inhibitors of the trypsin-like granzymes A and K and mast cell tryptase” (J Med Chem, 1998).
Active and inactive are the calls of the source. No cut-off for these calls is given here.

How the values were obtained:
[1] = biological target: T1, Granzyme A (Homo sapiens) (UniProt P12544); experiment: Inhibition of human granzyme A
T1 sequence (whole entry): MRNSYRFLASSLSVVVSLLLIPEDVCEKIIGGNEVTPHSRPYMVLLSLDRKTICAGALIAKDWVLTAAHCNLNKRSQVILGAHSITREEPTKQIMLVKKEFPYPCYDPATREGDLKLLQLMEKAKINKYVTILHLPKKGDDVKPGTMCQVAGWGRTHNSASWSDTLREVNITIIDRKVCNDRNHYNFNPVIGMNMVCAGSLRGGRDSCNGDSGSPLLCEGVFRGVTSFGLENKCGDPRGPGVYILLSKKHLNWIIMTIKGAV
Summary of the method: (§1)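 Recombinant human and rat granzyme A, incubated with inhibitor (1.0–450 μM) at 25 °C in 0.1 M Hepes, 0.01 M CaCl2, pH 7.5 (7.6% DMSO). Timed aliquots were read for residual activity on Cbz-Arg-SBzl with DTNB at 405 nm. k_obs came from ln vt/vo vs time over 5–10 points and 2–3 half-lives, two k_obs per inhibitor. DMSO controls were run.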

[2] = biological target: T2, Granzyme K (Rattus norvegicus) (UniProt P49864); experiment: Compound was evaluated to inhibit rat granzyme K; No inhibition
T2 sequence (whole entry): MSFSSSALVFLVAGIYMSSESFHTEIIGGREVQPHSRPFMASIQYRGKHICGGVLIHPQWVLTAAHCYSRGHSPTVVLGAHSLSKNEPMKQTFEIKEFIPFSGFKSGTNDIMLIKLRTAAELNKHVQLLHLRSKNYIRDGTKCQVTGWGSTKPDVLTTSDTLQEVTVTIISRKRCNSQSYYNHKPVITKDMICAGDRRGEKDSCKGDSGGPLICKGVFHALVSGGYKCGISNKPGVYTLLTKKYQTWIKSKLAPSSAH
Summary of the method: (§2)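 Native rat granzyme K, purified by size-exclusion in 1 M NaCl then MonoS cation exchange. Incubated with inhibitor (1.0–450 μM) at 25 °C in 0.1 M Hepes, 0.01 M CaCl2, pH 7.5 (7.1% DMSO). Timed aliquots were read for residual activity on Cbz-Arg-SBzl with DTNB at 405 nm. k_obs came from ln vt/vo vs time, one or two per inhibitor. For no-inhibition lines, none was seen after 25 min.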

[3] = biological target: T3, Serine protease 1 (Bos taurus) (UniProt P00760); experiment: Compound was evaluated to inhibit bovine trypsin; No inhibition
T3 sequence (whole entry): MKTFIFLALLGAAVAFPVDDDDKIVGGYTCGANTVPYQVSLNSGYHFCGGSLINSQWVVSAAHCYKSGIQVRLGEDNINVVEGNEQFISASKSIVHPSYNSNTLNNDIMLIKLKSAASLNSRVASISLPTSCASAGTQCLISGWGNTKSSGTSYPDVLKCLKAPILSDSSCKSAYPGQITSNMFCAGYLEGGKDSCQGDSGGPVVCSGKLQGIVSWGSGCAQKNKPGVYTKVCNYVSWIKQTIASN
Summary of the method: (§3)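 Irreversible inhibition assayed by incubation at 25 °C in 0.1 M Hepes, 0.01 M CaCl2, pH 7.5 (2% DMSO), inhibitor 1.0–450 μM. Timed aliquots were read for residual activity on Cbz-Arg-SBzl with DTNB at 410 nm. Pseudo-first-order k_obs came from ln vt/vo vs time, using 5–10 points over 2–3 half-lives, three k_obs per inhibitor. DMSO-only controls were run. For no-inhibition lines, none was seen after 25 min.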

[4] = biological target: T4, Tryptase (Homo sapiens) (UniProt Q9BZJ3+Q15661+Q9NRR2); experiment: Compound was evaluated to inhibit mast cell tryptase; No inhibition; format: protein assay
Summary of the method: (§4)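 Human lung mast cell tryptase, high-molecular-weight form, heparin-free, active sites titrated with MUGB. Incubated with inhibitor at 25 °C in 0.1 M Hepes, 10% glycerol, 10 mM heparin, pH 7.5 (7.1% DMSO). […] DMSO controls were run.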

[5] = biological target: T3, Serine protease 1 (Bos taurus); experiment: Inhibition of bovine trypsin; summary of the method: as §3
[6] = biological target: T4, Tryptase (Homo sapiens); experiment: Inhibition of mast cell tryptase; format: protein assay; summary of the method: as §4
[7] = biological target: T5, Granzyme A (Rattus norvegicus) (UniProt Q8CJF4); experiment: Inhibition of rat granzyme A.; summary of the method: as §1
T5 sequence (whole entry): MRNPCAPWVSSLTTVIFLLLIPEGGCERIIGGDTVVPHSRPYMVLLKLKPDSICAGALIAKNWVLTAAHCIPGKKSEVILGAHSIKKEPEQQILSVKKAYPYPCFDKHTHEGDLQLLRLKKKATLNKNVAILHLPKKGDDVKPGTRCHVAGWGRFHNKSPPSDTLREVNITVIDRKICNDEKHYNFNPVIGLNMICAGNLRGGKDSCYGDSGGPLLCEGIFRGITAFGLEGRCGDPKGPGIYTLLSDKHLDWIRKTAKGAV

[8] = biological target: T2, Granzyme K (Rattus norvegicus); experiment: Compound was evaluated to inhibit rat granzyme K;No inhibition; summary of the method: as §2
[9] = biological target: T2, Granzyme K (Rattus norvegicus); experiment: Inhibition of rat granzyme K; summary of the method: as §2
[10] = biological target: T4, Tryptase (Homo sapiens); experiment: Compound was evaluated to inhibit mast cell tryptase.; format: protein assay; details: concentration not given here; summary of the method: as §4

Row | Compound | kobs/[I] (second-order inactivation rate constant) [1] [M⁻¹ s⁻¹] | K obs / 1 [2] | K obs / 1 [3] | K obs / 1 [4] | K obs / 1 [5] [M⁻¹ s⁻¹] | kobs/[I] (second-order inhibition rate constant) [6] [M⁻¹ s⁻¹] | K obs / 1 [7] [M⁻¹ s⁻¹] | K obs / 1 [8] | kobs/[I] (second-order inactivation rate constant) [9] [M⁻¹ s⁻¹] | inhibition [10] [%]
1 | NCCCC(NC(=O)OCc1ccccc1)P(=O)(Oc1ccccc1)Oc1ccccc1 (stereo not given) | 0.6 | inactive | inactive | inactive |  |  |  |  |  | 
2 | NC(N)c1ccc(C(NS(=O)(=O)c2cccc3ccccc23)P(=O)(Oc2ccccc2)Oc2ccccc2)cc1 (stereo not given) | 330 | inactive |  |  | 170 | 10 | 30 |  |  | 
3 | C[C@H](NC(=O)[C@@H](CCCCN)NC(=O)OCc1ccccc1)C(=O)NC(c1ccc(C(N)N)cc1)P(=O)(Oc1ccccc1)Oc1ccccc1 (stereo not given in full) | 90 | inactive |  |  | 3140 | 2 |  |  |  | 
4 | CC(C)C[C@H](NC(=O)OCc1ccccc1)C(=O)NC(c1ccc(C(=N)N)cc1)P(=O)(Oc1ccccc1)Oc1ccccc1 (stereo not given in full) | 6.3 |  |  |  | 50 | 0.3 |  | inactive |  | 
5 | N=C(N)c1ccc(C(NC(=O)[C@H](Cc2ccccc2)NC(=O)OCc2ccccc2)P(=O)(Oc2ccccc2)Oc2ccccc2)cc1 (stereo not given in full) | 14 |  |  |  | 17 |  | 8 |  | 13 | 5
6 | C[C@H](NC(=O)OCc1ccccc1)C(=O)NC(c1ccc(C(N)N)cc1)P(=O)(Oc1ccccc1)Oc1ccccc1 (stereo not given in full) | 1670 | inactive |  |  | 1850 | 0.8 | 1270 |  |  | 
7 | N=C(N)c1ccc(C(NC(=O)[C@@H]2CCCN2C(=O)c2cccc(Oc3ccccc3)c2)P(=O)(Oc2ccccc2)Oc2ccccc2)cc1 (stereo not given in full) | 330 | inactive |  |  | 4080 |  |  |  |  | 7
8 | N=C(N)c1ccc(C(NC(=O)/C=C/c2cccnc2)P(=O)(Oc2ccccc2)Oc2ccccc2)cc1 (stereo not given) | 5 |  | inactive | inactive |  |  | 1 |  | 3 | 
9 | C[C@H](NC(=O)[C@@H](CCCCNC(=O)OC(C)(C)C)NC(=O)OCc1ccccc1)C(=O)NC(c1ccc(C(N)N)cc1)P(=O)(Oc1ccccc1)Oc1ccccc1 (stereo not given in full) | 110 | inactive |  |  | 3100 | 8.5 |  |  |  | 
